# Data taken from ChEMBL document CHEMBL3098007, “Synthesis of 3-heteryl substituted pyrrolidine-2,5-diones via catalytic Michael reaction and evaluation of their inhibitory activity against InhA and Mycobacterium tuberculosis” (Eur J Med Chem, 2014).
# Tests used:
# [1] = system: Mycobacterium tuberculosis; test: Antimicrobial activity against Mycobacterium tuberculosis H37Rv after 21 days by micro-broth dilution method; assay type: functional; conditions: 504 h
# [2] = Cytotoxicity against human GM637 cells after 4 days by WST-1 assay; assay type: cell-based; conditions: GM637, 96 h
# Outline: (§1)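 Cells cultured in DMEM with 10% fetal calf serum. Seeded at 3000 cells/well, treated 24 h later with 9 concentrations from 100 nM to 100 µM, 8 replicates each. Viability read by WST-1 after 4 days of treatment. IC50 derived by curve fitting.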
# HCT-116 = test: Cytotoxicity against human HCT116 cells after 4 days by WST-1 assay; assay type: cell-based; conditions: HCT-116, 96 h; outline: as §1
smiles,measurement,setting,value
NNC(=O)c1ccncc1 [ISONIAZID],MIC,[1],0.4 µM
O=C1CC(c2c3c([N+](=O)[O-])cc([N+](=O)[O-])cc3c3ccccn23)C(=O)N1c1ccccc1 (stereo not drawn),IC50,[2],> 100 µM
same,IC50,HCT-116,> 100 µM
same,MIC,[1],46.5 µM
O=C1CC(Sc2nc[nH]n2)C(=O)N1c1ccccc1 (stereo not drawn),IC50,[2],15 µM
same,IC50,HCT-116,17 µM
same,MIC,[1],18.2 µM
O=C1CC(n2ccnc2)C(=O)N1c1ccccc1 (stereo not drawn),IC50,[2],> 100 µM
same,IC50,HCT-116,> 100 µM
same,MIC,[1],82.9 µM
O=C1CC(N2CCc3ccccc3C2)C(=O)N1c1ccccc1 (stereo not drawn),IC50,[2],> 100 µM
same,IC50,HCT-116,> 100 µM
same,MIC,[1],8.2 µM
O=C1CC(N2CCN(C3c4ccccc4-c4ccccc43)CC2)C(=O)N1Cc1ccccc1 (stereo not drawn),MIC,[1],91.4 µM
COc1ccc(N2C(=O)CC(n3ccnc3)C2=O)cc1 (stereo not drawn),MIC,[1],55.3 µM
O=C1CC(c2c(-c3ccccc3)cc3ccccn23)C(=O)N1Cc1ccccc1 (stereo not drawn),MIC,[1],52.6 µM
COc1ccc(N2C(=O)CC(Sc3nnc[nH]3)C2=O)cc1 (stereo not drawn),MIC,[1],16.4 µM
Oc1cc(Cl)ccc1Oc1ccc(Cl)cc1Cl [TRICLOSAN],MIC,[1],34.5 µM
O=C1CC(N2CCN(C3c4ccccc4-c4ccccc43)CC2)C(=O)N1c1ccccc1 (stereo not drawn),IC50,[2],> 100 µM
same,IC50,HCT-116,> 100 µM
same,MIC,[1],94.4 µM
O=C(c1ccc2[nH]ccc2c1)N1CCN(C2c3ccccc3-c3ccccc32)CC1,MIC,[1],> 318 µM
O=C1CC(c2c(-c3ccccc3)cc3ccccn23)C(=O)N1c1ccccc1 (stereo not drawn),IC50,[2],> 100 µM
same,IC50,HCT-116,> 100 µM
same,MIC,[1],109 µM
O=C1CC(N2CCc3ccccc3C2)C(=O)N1Cc1ccccc1 (stereo not drawn),IC50,[2],> 100 µM
same,IC50,HCT-116,> 100 µM
same,MIC,[1],31.2 µM
